In ChEMBL document CHEMBL1955816, “Nitric oxide release is not required to decrease the ulcerogenic profile of nonsteroidal anti-inflammatory drugs” (J Med Chem, 2012):

Key:
[1] = Lipophilicity, log P of the compound; format: physicochemical; conditions: octanol/water
Outline: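 Log P is a theoretical n-octanol/water distribution coefficient, calculated rather than measured.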

[2] = biological target: T1, Prostaglandin G/H synthase 1 (Ovis aries, UniProt P05979); assay: Inhibition of ovine COX1
T1 sequence (P05979 whole entry): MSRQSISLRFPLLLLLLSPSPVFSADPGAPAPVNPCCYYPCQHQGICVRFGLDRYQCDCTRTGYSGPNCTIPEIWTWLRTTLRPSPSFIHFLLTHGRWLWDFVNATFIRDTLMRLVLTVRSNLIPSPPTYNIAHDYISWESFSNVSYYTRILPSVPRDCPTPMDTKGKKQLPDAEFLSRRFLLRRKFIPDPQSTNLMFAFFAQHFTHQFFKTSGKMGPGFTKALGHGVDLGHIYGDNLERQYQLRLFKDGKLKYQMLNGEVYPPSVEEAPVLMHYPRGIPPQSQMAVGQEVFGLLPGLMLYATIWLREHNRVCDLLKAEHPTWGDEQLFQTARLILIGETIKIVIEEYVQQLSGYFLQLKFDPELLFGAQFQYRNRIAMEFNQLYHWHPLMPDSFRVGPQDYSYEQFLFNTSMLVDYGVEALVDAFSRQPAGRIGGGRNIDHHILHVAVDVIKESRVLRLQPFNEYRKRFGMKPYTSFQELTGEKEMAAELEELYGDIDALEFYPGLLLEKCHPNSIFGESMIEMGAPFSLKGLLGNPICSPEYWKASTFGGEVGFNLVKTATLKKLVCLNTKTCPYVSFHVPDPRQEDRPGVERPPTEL
Outline: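 Ovine COX-1 was tested in a cyclooxygenase inhibitor screening kit, following the manufacturer's procedure. Deviation from the mean was <10%.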

Rattus norvegicus [3] = assay: Ulcerogenic effect in rat assessed as gastric ulcer overall length at 1.4 mmol/kg, po administered for 6 hrs; format: toxicity, organism-based, Stomach; conditions: in vivo
Outline: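 Rats fasted 24 h with water allowed, then given a suspension in 1.2 mL 1% methylcellulose by gavage. Controls received vehicle. At 6 h, CO2 euthanasia. Stomachs were opened along the greater curvature, rinsed and put on ice. Ulcers were counted and measured under a magnifier (≤1 mm = 1, 1–2 mm = 2, >2 mm = length). Ulcer index = summed length per stomach averaged over n = 4, ±SEM.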

Rattus norvegicus [4] = assay: Antiinflammatory activity in rat assessed as inhibition of carrageenan-induced paw edema at 0.71 mmol/kg, po after 3 hrs relative to control; format: functional; parameters: scale not given: the % may be the effect or the level left
Outline: (§1)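 Rats were given an oral gavage suspension in 1% methylcellulose, at doses equimolar to the parent NSAID: 0.71, 0.32 or 0.01 mmol/kg. Controls received an equal volume of vehicle. Carrageenan-induced paw edema was read 3 h after dosing. Activity is the % decrease in the inflammatory response versus the vehicle group.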

Rattus norvegicus [5] = assay: Antiinflammatory activity in rat assessed as inhibition of carrageenan-induced paw edema at 0.32 mmol/kg, po after 3 hrs relative to control; format: functional; parameters: scale not given: the % may be the effect or the level left; outline: as §1
Rattus norvegicus [6] = assay: Antiinflammatory activity in rat assessed as inhibition of carrageenan-induced paw edema at 0.01 mmol/kg, po after 3 hrs relative to control; format: functional; parameters: scale not given: the % may be the effect or the level left; outline: as §1
Rattus norvegicus [7] = assay: Ulcerogenic effect in rat assessed as gastric ulcer overall length at 0.08 mmol/kg, po administered for 6 hrs; format: toxicity, organism-based, Stomach; conditions: in vivo
Outline: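 Rats were fasted 24 h with water allowed, then dosed orally at 0.08 mmol/kg as a suspension in 1% methylcellulose. Controls received vehicle. After 6 h, animals were killed by CO2 and stomachs opened along the greater curvature, rinsed and kept on ice. Each ulcer was measured along its greatest length under a magnifier. Ulcer index is the total ulcer length per stomach averaged over n = 4, ±SEM.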

Rattus norvegicus [8] = assay: Antiinflammatory activity in po dosed rat assessed as inhibition of carrageenan-induced paw edema after 3 hrs; format: functional; conditions: read-out: ID50 (the source's name); outline: as §1

| SMILES | IC50 [2] [µM] | logP [1] | UI (Rattus norvegicus [3]) [mm] | Activity (Rattus norvegicus [4]) [%] | Activity (Rattus norvegicus [5]) [%] | Activity (Rattus norvegicus [6]) [%] | UI (Rattus norvegicus [7]) [mm] | ED50 (Rattus norvegicus [8]) [µmol/kg] |
| --- | --- | --- | --- | --- | --- | --- | --- | --- |
| CC(=O)Oc1ccccc1C(=O)O [ASPIRIN] | – | 1.2 | 57.4 | 50 | – | – | – | 700 |
| CC(C)Cc1ccc(C(C)C(=O)O)cc1 (stereo not given) [IBUPROFEN] | – | 3.7 | – | – | 50 | – | – | 300 |
| COc1ccc2c(c1)c(CC(=O)O)c(C)n2C(=O)c1ccc(Cl)cc1 [INDOMETHACIN] | – | – | – | – | – | 38.3 | 34.4 | – |

Continued, in another order:

| IC50 [2] [µM] | SMILES | logP [1] | UI (Rattus norvegicus [3]) [mm] | Activity (Rattus norvegicus [4]) [%] | Activity (Rattus norvegicus [5]) [%] | Activity (Rattus norvegicus [6]) [%] | UI (Rattus norvegicus [7]) [mm] | ED50 (Rattus norvegicus [8]) [µmol/kg] |
| --- | --- | --- | --- | --- | --- | --- | --- | --- |
| 0.03 | CC(=O)Oc1ccccc1C(=O)Oc1ccc(CCO)cc1 | 2 | 2.6 | 58 | – | – | – | – |
| 6.44 | CC(C)Cc1ccc(C(C)C(=O)Oc2ccc(CCO)cc2)cc1 (stereo not given) | 4.6 | 3.5 | – | 63 | – | – | – |
| > 100 | COc1ccc2c(c1)c(CC(=O)Oc1ccc(CCO)cc1)c(C)n2C(=O)c1ccc(Cl)cc1 | – | – | – | – | 61.3 | 9.6 | – |
